# Test results published in ChEMBL document CHEMBL1914393, “Chemical scaffolds with structural similarities to siderophores of nonribosomal peptide-polyketide origin as novel antimicrobials against Mycobacterium tuberculosis and Yersinia pestis” (Bioorg Med Chem Lett, 2011).
# pIC50: −log10 of the molar value. Activity calls are given as the source filed them.
# How the values were obtained:
# [1] = test system: Mycobacterium tuberculosis; test: Antimicrobial activity against Mycobacterium tuberculosis H37Rv in GASTD medium after 10 days by spectrophotometric analysis; assay type: functional, organism-based; conditions: 240 h
# Outline: (§1)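 Virulent H37Rv, twofold microdilution in iron-limiting GASTD or GASTD plus 100 μM FeCl3, started at OD600 0.001 from deferrated stocks. Compounds were added in DMSO (0.5% final) up to 500 μM or the solubility limit. Cultures sat stationary for 10 days at 37 °C, read at OD600. IC50 from sigmoidal fits to triplicates; MIC90 is the lowest concentration giving ≥90% inhibition versus DMSO controls. Ratios are +Fe/GASTD.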
# [2] = test system: Mycobacterium tuberculosis; test: Antimicrobial activity against Mycobacterium tuberculosis H37Rv in GASTD medium supplemented with 100 uM FeCl3 after 10 days by spectrophotometric analysis; assay type: functional, organism-based; conditions: 240 h; outline: as §1
# [3] = test system: Yersinia pestis; test: Antimicrobial activity against Yersinia pestis KIM6-2082.1+ in PMHD medium after 26 hrs by spectrophotometric analysis; assay type: functional, organism-based
# [4] = test system: Yersinia pestis; test: Antimicrobial activity against Yersinia pestis KIM6-2082.1+ in PMHD medium supplemented with 100 uM FeCl3 after 26 hrs by spectrophotometric analysis; assay type: functional, organism-based
# [5] = test system: Mycobacterium tuberculosis; test: Ratio of IC50 for Mycobacterium tuberculosis H37Rv in GASTD medium supplemented with 100 uM FeCl3 to IC50 for Mycobacterium tuberculosis H37Rv in Fe-deficient GASTD medium; assay type: functional; outline: as §1
# [6] = test system: Yersinia pestis; test: Ratio of IC50 for Yersinia pestis KIM6-2082.1+ in PMHD medium supplemented with 100 uM FeCl3 to IC50 for Yersinia pestis KIM6-2082.1+ in Fe-deficient PMHD medium; assay type: functional
# [7] = test system: Mycobacterium tuberculosis; test: Bactericidal activity against Mycobacterium tuberculosis H37Rv in GASTD medium at MIC after 30 days by colony counting; assay type: functional, organism-based
# Outline: (§2)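 Duplicate GASTD cultures were treated and incubated as in the growth assay (37 °C, 10 days), then serial 10-fold dilutions were plated on Middlebrook 7H11. Colonies were counted after 30 days at 37 °C and reported as CFU/mL. Bactericidal was defined as >99% killing relative to inoculum.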
# [8] = test system: Yersinia pestis; test: Bacteriostatic activity against Yersinia pestis KIM6-2082.1+ in PMHD medium at 2 times MIC after 3 days by colony counting; assay type: functional, organism-based
# [9] = test system: HeLa; test: Cytotoxicity against human HeLa cells at 0.2 uM after 24 hrs by ATPLite assay; assay type: cell-based
# Outline: (§3)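 HeLa cells in 96-well format, read with an ATPLite reagent-based viability assay. Cell–compound contact lasted 4 hr or 24 hr, and viability was expressed relative to untreated controls.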
# [10] = test system: Yersinia pestis; test: Ratio of MIC90 for Yersinia pestis KIM6-2082.1+ in PMHD medium supplemented with 100 uM FeCl3 to IC50 for Yersinia pestis KIM6-2082.1+ in Fe-deficient PMHD medium; assay type: functional
# [11] = test system: Mycobacterium tuberculosis; test: Ratio of MIC90 for Mycobacterium tuberculosis H37Rv in GASTD medium supplemented with 100 uM FeCl3 to MIC90 for Mycobacterium tuberculosis H37Rv in Fe-deficient GASTD medium; assay type: functional; outline: as §1
# [12] = test system: Yersinia pestis; test: Bactericidal activity against Yersinia pestis KIM6-2082.1+ in PMHD medium at 2 times MIC after 3 days by colony counting; assay type: functional, organism-based
# [13] = test system: Mycobacterium tuberculosis; test: Bactericidal activity against Mycobacterium tuberculosis H37Rv in GASTD medium at 2 times MIC after 30 days by colony counting; assay type: functional, organism-based; outline: as §2
# [14] = test system: Yersinia pestis; test: Bacteriostatic activity against Yersinia pestis KIM6-2082.1+ in PMHD medium at MIC after 3 days by colony counting; assay type: functional, organism-based
# [15] = test system: HeLa; test: Cytotoxicity against human HeLa cells at 21 uM after 24 hrs by ATPLite assay; assay type: cell-based; outline: as §3
# [16] = test system: HeLa; test: Cytotoxicity against human HeLa cells at 16 uM after 24 hrs by ATPLite assay; assay type: cell-based; outline: as §3
# [17] = test system: Yersinia pestis; test: Bactericidal activity against Yersinia pestis KIM6-2082.1+ in PMHD medium at MIC after 3 days by colony counting; assay type: functional, organism-based
# [18] = test system: HeLa; test: Cytotoxicity against human HeLa cells at 10 uM after 24 hrs by ATPLite assay; assay type: cell-based; outline: as §3
# [19] = test system: Mycobacterium tuberculosis; test: Bactericidal activity against Mycobacterium tuberculosis H37Rv in GASTD medium at 4 times MIC after 30 days by colony counting; assay type: functional, organism-based; outline: as §2
# [20] = test system: HeLa; test: Cytotoxicity against human HeLa cells at 7 uM after 24 hrs by ATPLite assay; assay type: cell-based; outline: as §3
# [21] = test system: HeLa; test: Cytotoxicity against human HeLa cells at 125 uM after 4 hrs by ATPLite assay; assay type: cell-based; outline: as §3
# [22] = test system: HeLa; test: Cytotoxicity against human HeLa cells at 125 uM after 24 hrs by ATPLite assay relative to control; assay type: cell-based; outline: as §3
Compound,pIC50 [1],MIC90 [1] [µM],pIC50 [2],MIC90 [2] [µM],pIC50 [3],MIC90 [3] [µM],pIC50 [4],MIC90 [4] [µM],Ratio IC50 [5],Ratio IC50 [6],Ratio [10],Ratio [11],Activity [12],Activity [13],also measured
O=C(NO)N1N=C(c2ccccc2O)C[C@H]1c1ccc(O)cc1,4.38,125,4.40,> 31,4.89,> 31,< 4.51,> 31,1,>2,–,–,–,–,Activity [7]: Active
O=C(NO)N1CCN(C(=S)N/N=C/c2ccccc2O)CC1,4.70,> 31,< 5.10,> 8,7.40,0.2,< 5.40,> 4,–,>100,>20,–,–,–,Activity [8]: Active; Activity [9]: Non-toxic
N/C(=N\O)N/N=C/c1ccccc1O,4.96,222,4.82,26,4.15,250,3.52,> 500,1,4,>2,1,Active,Active,–
CSC(=S)N/N=C/c1ccc(O)cc1,4.51,59,4.48,59,3.86,388,< 3.63,> 233,1,>2,–,1,–,Active,Activity [14]: Active
N=C(NO)N1N=C(c2ccccc2O)C[C@H]1c1ccccc1O,4.43,125,4.49,> 125,5.40,16,< 4.80,> 16,1,>4,>1,>1,Active,Active,Activity [15]: Non-toxic; Activity [16]: Non-toxic
Cc1ccccc1[C@@H]1CC(c2ccccc2O)=NN1C(N)=S,5.15,16,5.15,16,< 4.21,> 63,< 4.51,> 31,1,–,–,1,–,Active,Activity [16]: 24%
CN[C@@H]1[C@H](O[C@H]2[C@H](O[C@H]3[C@H](O)[C@@H](O)[C@H](N=C(N)N)[C@@H](O)[C@@H]3N=C(N)N)O[C@@H](C)[C@]2(O)C=O)O[C@@H](CO)[C@H](O)[C@H]1O [STREPTOMYCIN],–,–,–,–,6.00,1,6.00,2,–,1,2,–,Active,–,–
Oc1ccccc1C1=NN[C@H](c2ccccc2O)C1,4.60,66,4.74,59,5.05,31,< 5.10,> 8,1,–,–,1,–,Active,Activity [17]: Active
Oc1ccc([C@@H]2CC(c3ccccc3O)=NN2)cc1,4.34,125,4.43,125,4.70,> 31,< 4.51,> 31,1,>2,–,1,–,–,Activity [7]: Active
CSC(=S)N/N=C/c1ccccc1O,5.52,7,5.70,6,5.40,15,< 4.23,> 59,1,>15,>4,1,–,–,Activity [18]: Non-toxic; Activity [19]: Active; Activity [8]: Active; Activity [20]: Non-toxic
N=C(NO)N1N=C(c2ccccc2O)C[C@H]1c1ccc(O)cc1,4.33,125,4.66,31,5.30,21,< 4.20,> 63,0.5,>13,>3,0.2,Active,Active,Activity [21]: Non-toxic; Activity [15]: Non-toxic; Activity [16]: Non-toxic; Activity [22]: 70%
N=C(N)N1N=C(c2ccccc2O)C[C@H]1c1ccccc1O,4.36,66,4.64,66,5.15,42,< 4.20,> 63,1,>9,>1,1,–,Active,Activity [17]: Active
CSC(=S)N/N=C(\C)c1ccccc1O,5.40,10,5.40,9,4.21,116,3.81,233,1,>3,2,1,Active,Active,Activity [18]: Non-toxic; Activity [20]: Non-toxic
